From ChEMBL document CHEMBL3046752, “Characterization of the volatile constituents in the essential oil of Pistacia lentiscus L. from different origins and its antifungal and antioxidant activity” (2007) come the findings set out here.

For test [1], the system named is Aspergillus flavus. The experiment in a line: Antifungal activity against Aspergillus flavus assessed as mycelial growth at 20 uL after 4 to 12 days by agar disk diffusion method relative to untreated control. Type of test: functional. In a few lines:
(§1)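 Aspergillus flavus, isolated from feeds, was grown on PDA plates seeded with 6 mm mycelial plugs from 10-day cultures. Three paper disks per dish carried either 60 µL pure essential oil or 60, 40 or 20 µL of single major oil constituents. Plates were sealed and incubated in the dark at 22 °C. Average colony diameter was read at 4, 8 and 12 days against water-impregnated disk controls.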

Test [2] relates to Aspergillus flavus. The experiment in a line: Antifungal activity against Aspergillus flavus assessed as mycelial growth at 60 uL after 4 to 12 days by agar disk diffusion method relative to untreated control. Type of test: functional. In a few lines:
as §1
Background: In agar diffusion tests the substance spreads into inoculated agar from a disc or well.

Each structure is given as a SMILES string.

`CC1=CC[C@H](C(C)C)C=C1` [ALPHA-PHELLANDRENE]: the Activity with Aspergillus flavus [1] and in the test on Aspergillus flavus [2] was 0% throughout.
Regarding `CC1=CC=C(C(C)C)CC1` [ALPHA-TERPINENE], the Activity with Aspergillus flavus [1] and with Aspergillus flavus [2] was 0% in each case.
As to `CC1=CC[C@@H](C(C)(C)O)CC1` [ALPHA-TERPINEOL], the Activity in the test with Aspergillus flavus [1] and in the test with Aspergillus flavus [2] was 100% in each case.
For `CC1=CCC(C(C)C)=CC1` [GAMMA-TERPINENE], the Activity in the test on Aspergillus flavus [1] and in the test with Aspergillus flavus [2] was 0% each time.
As to `CC1=CCC(O)(C(C)C)CC1` (configuration not stated) [TERPINEOL], the Activity in the test with Aspergillus flavus [1] and in the test with Aspergillus flavus [2] was 100% in each case.
As to `CC1=CCC(=C(C)C)CC1` [TERPINOLENE], the Activity in the test with Aspergillus flavus [1] and in the test with Aspergillus flavus [2] was 0% in each case.
